Results as given in the array DNA melting data of Ke et al. (doi:10.1101/2024.01.08.574731).

Key:
[1] = folding enthalpy; higher = less favourable; fluorescence melt of hairpins on a sequencing array, two-state fit; conditions: sodium 0.088 M
Summary of the method: (§1)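 Melting temperature and folding enthalpy were derived from bootstrapped two-state fits. The fitted temperatures were raised by 9.35 °C to agree with UV melts, and four replicates were combined by inverse variance. The underlying data were Cy3 fluorescence images of library hairpins, with annealed Cy3 and quencher oligos, on a sequenced MiSeq flow cell in 50 mM Na-HEPES pH 8.0, 25 mM NaCl, taken in 2.5 °C steps up to 60 °C, normalised to pre-quench Cy3 and to control constructs.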

[2] = melting temperature; fluorescence melt of hairpins on a sequencing array, two-state fit, raised by 9.35 °C to match UV melts; conditions: sodium 0.088 M
Summary of the method: as §1

Q: For GACGTGGGAAACTACGTC (((((.(....).))))), which folding enthalpy [1] is on record?
A: -38.4 kcal/mol

Q: What about the Tm [2] of the same sequence?
A: 52.5 °C

Q: Which folding enthalpy [1] does the source give for GTCACGGGAAACTGTGGC (.(((.(....).))).) here?
A: -31.9 kcal/mol

Q: What about the Tm [2] of the same sequence?
A: 44.4 °C

Q: For GTTGCGCCGAAAGGCAAC (((..(((....)))))), which folding enthalpy [1] is on record?
A: -13.2 kcal/mol

Q: And the Tm [2]?
A: 42.4 °C

Q: For GGGCCACGAAAGTGCCCC (((.(((....))).))), which folding enthalpy [1] is on record?
A: -17.3 kcal/mol

Q: And the Tm [2]?
A: 59.3 °C

Q: Which results are given for GATCCACATTTGGATC ((((((....))))))?
A: folding enthalpy [1]: -36.8 kcal/mol; Tm [2]: 50.7 °C

Q: Which folding enthalpy [1] does the source give for GATCATTGGTATGATC ((((((....)))))) here?
A: -31.8 kcal/mol

Q: And the Tm [2]?
A: 46.3 °C

Q: What does the source list for GAACCACGAAAGTGTTTC (((.(((....))).)))?
A: folding enthalpy [1]: -27.6 kcal/mol; Tm [2]: 37.2 °C

Q: Which folding enthalpy [1] does the source give for GATCAAAGAATTGATC ((((((....)))))) here?
A: -21.8 kcal/mol

Q: What about the Tm [2] of the same sequence?
A: 40 °C

Q: Which results are given for GCGGCTACCCGC ((((....))))?
A: folding enthalpy [1]: -22.2 kcal/mol; Tm [2]: 55.7 °C

Q: Which folding enthalpy [1] does the source give for GATCAAATTATTGATC ((((((....)))))) here?
A: -27.7 kcal/mol

Q: What about the Tm [2] of the same sequence?
A: 41.4 °C

Q: For GAGCCCGAAAGGGCCCTC ((((((....)))..))), which folding enthalpy [1] is on record?
A: -9.76 kcal/mol

Q: What about the Tm [2] of the same sequence?
A: 47.6 °C

Q: For GCCGAGTCGAAAGACGGC (((..(((....)))))), which folding enthalpy [1] is on record?
A: -21.2 kcal/mol

Q: And the Tm [2]?
A: 56.6 °C

Q: For GGTGCCGAAAGGCGACC ((((((....))).))), which folding enthalpy [1] is on record?
A: -16.8 kcal/mol

Q: And the Tm [2]?
A: 61 °C

Q: Which results are given for GTTTAAGCGAAAGCTAAC (((..(((....))))))?
A: folding enthalpy [1]: -11.8 kcal/mol; Tm [2]: 32 °C

Q: For GATCGTTTGACGATC ((((((...)))))), which folding enthalpy [1] is on record?
A: -24.6 kcal/mol

Q: And the Tm [2]?
A: 55.5 °C

Q: With GCTCCGCCGAAAGGCAGC (((..(((....)))))) as the sequence, how does the folding enthalpy [1] read?
A: -9.89 kcal/mol

Q: And the Tm [2]?
A: 35.1 °C

Q: For GCGACGCGAAAGCACCGC (((..((....))..))), which folding enthalpy [1] is on record?
A: -19.7 kcal/mol

Q: What about the Tm [2] of the same sequence?
A: 55.8 °C

Q: For GAGATTGGAAACAGTCTC ((((.((....)).)))), which folding enthalpy [1] is on record?
A: -27.4 kcal/mol

Q: What about the Tm [2] of the same sequence?
A: 40.8 °C

Q: With GCCCCCGGAAACAGGGGC (((((.(....).))))) as the sequence, how does the folding enthalpy [1] read?
A: -35 kcal/mol

Q: What about the Tm [2] of the same sequence?
A: 56.7 °C

Q: Which folding enthalpy [1] does the source give for GACACGGGAAACCGTACC (..((((....))))..) here?
A: -8.11 kcal/mol

Q: And the Tm [2]?
A: 27.9 °C

Q: For GTCGCCACGAAAGTGGAC (((..(((....)))))), which folding enthalpy [1] is on record?
A: -9.49 kcal/mol

Q: And the Tm [2]?
A: 35.7 °C

Q: Which folding enthalpy [1] does the source give for GTAGCCGAAAGGCGCTAC ((((((....)))..))) here?
A: -9.33 kcal/mol

Q: What about the Tm [2] of the same sequence?
A: 42.8 °C

Q: Which folding enthalpy [1] does the source give for GTATAGCGAAAGCTCTAC (((.(((....))).))) here?
A: -17.3 kcal/mol

Q: And the Tm [2]?
A: 39.7 °C

Q: Which folding enthalpy [1] does the source give for GTAGACCGAAAGGTTTAC (((.(((....))).))) here?
A: -27.9 kcal/mol

Q: And the Tm [2]?
A: 48.5 °C

Q: Which folding enthalpy [1] does the source give for GCTATTGCGAAAGCAAGC (((..(((....)))))) here?
A: -10.2 kcal/mol

Q: What about the Tm [2] of the same sequence?
A: 42.2 °C

Q: Which folding enthalpy [1] does the source give for GTTTATGGAAACATAAGC (.(((((....))))).) here?
A: -20.8 kcal/mol

Q: What about the Tm [2] of the same sequence?
A: 33.7 °C

Q: What does the source list for GGGCGACGAAAGTCCCCC (((.(((....))).)))?
A: folding enthalpy [1]: -31.2 kcal/mol; Tm [2]: 55.7 °C

Q: Which folding enthalpy [1] does the source give for GGCGCAGGAAACCGCACC ((.((.(....).)).)) here?
A: -27.5 kcal/mol

Q: What about the Tm [2] of the same sequence?
A: 39 °C

Q: For GTACTGACGAAAGTCTAC (((..(((....)))))), which folding enthalpy [1] is on record?
A: -6.65 kcal/mol

Q: What about the Tm [2] of the same sequence?
A: 21.8 °C

Q: Which folding enthalpy [1] does the source give for GATCGCGGAAACGTGATC ((((.((....)).)))) here?
A: -38.6 kcal/mol

Q: What about the Tm [2] of the same sequence?
A: 57.5 °C

Q: What does the source list for GCAGTCGCGAAAGCGTGC (((..(((....))))))?
A: folding enthalpy [1]: -14.2 kcal/mol; Tm [2]: 46.1 °C

Q: Which results are given for GTCGTATCGAAAGATGAC (((..(((....))))))?
A: folding enthalpy [1]: -20 kcal/mol; Tm [2]: 34.1 °C

Q: For GATCGGCGATCCGATC ((((((....)))))), which folding enthalpy [1] is on record?
A: -35.3 kcal/mol

Q: What about the Tm [2] of the same sequence?
A: 55 °C

Q: What does the source list for GCTTGCGGAAACGTAAGC ((((.((....)).))))?
A: folding enthalpy [1]: -35.1 kcal/mol; Tm [2]: 52.5 °C

Q: What does the source list for GTCCTTGGAAACAAGGAC (((((((....)))))))?
A: folding enthalpy [1]: -38.8 kcal/mol; Tm [2]: 59.8 °C

Q: Which folding enthalpy [1] does the source give for CGTGGCGGAAACGCAACG (((.(((....))).))) here?
A: -38.7 kcal/mol

Q: What about the Tm [2] of the same sequence?
A: 56.8 °C

Q: What does the source list for GATGGCGAAAGCCAATC ((((((....))).)))?
A: folding enthalpy [1]: -14.1 kcal/mol; Tm [2]: 50.7 °C

Q: For GGTTACGAAAGTATAACC ((((((....)))..))), which folding enthalpy [1] is on record?
A: -20 kcal/mol

Q: What about the Tm [2] of the same sequence?
A: 37.2 °C

Q: For GTCTACGGAAACGTAGGC (.(((((....))))).), which folding enthalpy [1] is on record?
A: -29.2 kcal/mol

Q: What about the Tm [2] of the same sequence?
A: 51.2 °C

Q: For CGTTGCGGAAACGCACG (((.(((....)))))), which folding enthalpy [1] is on record?
A: -21.4 kcal/mol

Q: What about the Tm [2] of the same sequence?
A: 52.8 °C

Q: What does the source list for GTTAAAGGAAACTTTAGC (.(((((....))))).)?
A: folding enthalpy [1]: -20.6 kcal/mol; Tm [2]: 27.6 °C

Q: Which folding enthalpy [1] does the source give for GCATTGCGAAAGCGCTGC (((..((....))..))) here?
A: -18.8 kcal/mol

Q: And the Tm [2]?
A: 45.7 °C

Q: Which folding enthalpy [1] does the source give for AGCTCGAAAGAGCT (((((....))))) here?
A: -20.8 kcal/mol

Q: What about the Tm [2] of the same sequence?
A: 68.6 °C

Q: For GTGCCAGGAAACTGGTAC ((.((((....)))).)), which folding enthalpy [1] is on record?
A: -29.9 kcal/mol

Q: What about the Tm [2] of the same sequence?
A: 53.8 °C

Q: With GCGTCAAGACGC ((((....)))) as the sequence, how does the folding enthalpy [1] read?
A: -29.9 kcal/mol

Q: What about the Tm [2] of the same sequence?
A: 55.1 °C

Q: Which folding enthalpy [1] does the source give for GAATCGGGAAACTGGTTC (((.(.(....).).))) here?
A: -19.8 kcal/mol

Q: And the Tm [2]?
A: 29.3 °C
